Reference: ChEMBL document CHEMBL2021907, “Amyrisins A-C, O-prenylated flavonoids from Amyris madrensis” (J Nat Prod, 2012)
The source made the active and inactive calls. The rule behind the calls is not given here.

Columns and labels:
PC-3 [1] = assay: Cytotoxicity against human PC3 cells after 48 hrs by SRB assay; format: functional, cell-based; conditions: PC-3, 48 h
Summary of the method: (§1)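 SRB assay over 48 h, with a concentration range up to 50 μM, in cells pre-plated at set densities. PC-3 cells were grown in RPMI 1640 with 10% FBS and 50 µg/mL gentamicin. DU 145 cells were grown in Richter's IMEM with 10% FBS and 25 µg/mL gentamicin. The IC50 is the 50% growth-inhibition concentration, averaged over two independent triplicate experiments.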

DU-145 = assay: Cytotoxicity against human DU145 cells after 48 hrs by SRB assay; format: functional, cell-based; conditions: DU-145, 48 h; summary of the method: as §1
Homo sapiens = species on record: Homo sapiens; assay: Disruption of microtubules in human MDA-MB-435 after 1 hr by immunoblotting technique
PC-3 [2] = assay: Cytotoxicity against human PC3 cells at 50 uM after 48 hrs by SRB assay; format: functional, cell-based; summary of the method: as §1
PC-3 [3] = assay: Effect on cell cycle distribution in human PC3 cells at 50 uM after 18 hrs by flow cytometry; format: functional, cell-based

| Compound | IC50 (PC-3 [1]) [µM] | IC50 (DU-145) [µM] | Activity (Homo sapiens) | Activity (PC-3 [2]) | Activity (PC-3 [3]) |
| --- | --- | --- | --- | --- | --- |
| C=C(C)C(O)COc1ccc(-c2cc(=O)c3c(O)c(OC)c(O)cc3o2)cc1 (stereo unspecified) [AMYRISIN B] | 17.5 | 17.5 | inactive | – | – |
| O=C1OC[C@@H]2Cc3cc4c(cc3[C@@H](c3ccc5c(c3)OCO5)[C@@H]12)OCO4 [POLYGAMAIN] | 0.0706 | – | Active | – | – |
| COc1c(O)cc2oc(-c3ccc(OCC=C(C)C)cc3)cc(=O)c2c1O | – | – | inactive | inactive | – |
| COc1cc(-c2cc(=O)c3c(O)c(OC)c(O)cc3o2)ccc1OCC=C(C)C [AMYRISIN C] | 23 | 23 | inactive | – | inactive |
